Tested on: MS2 coat protein
Assay: apparent Kd, MS2 coat protein; higher = weaker binding; RNA-MaP array
Outline: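 For each design, the apparent Kd is the median of binding-curve fits across its clusters. Designs measured on fewer than 10 clusters were dropped. The RNAs were transcribed from sequenced DNA templates on an Illumina sequencing chip and incubated at room temperature, with or without input ligand, with fluorescently labeled MS2 coat protein at 1.5 nM to 3 μM.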

[1] = designed as: ON switch for flavin mononucleotide, no ligand
[2] = ligand present: flavin mononucleotide, designed as: ON switch for flavin mononucleotide
[3] = designed as: OFF switch for flavin mononucleotide, no ligand
[4] = ligand present: flavin mononucleotide, designed as: OFF switch for flavin mononucleotide
[5] = designed as: ON switch for theophylline, no ligand
[6] = ligand present: theophylline, designed as: ON switch for theophylline

Sequence	apparent Kd [1]	apparent Kd [2]	apparent Kd [3]	apparent Kd [4]	other results
UGCUAAAGUGAGAAGGGUGGACCACUCAUCGAGUAUGACACAUGAGGAUCACCCAUGUACGCUCCACAGGAUAUCAAAUUGAGG	156 nM	28.8 nM	–	–	–
AUGCACAUCUAGGAUACCAGCACCCUUAUGUCACUAGUUAACAUGAGGAUCACCCAUGUUUGCCCUUGGCAGCCUCAUUGACCAU	–	–	–	–	apparent Kd (designed as: OFF switch for theophylline, no ligand): 68.5 nM; apparent Kd (ligand present: theophylline, designed as: OFF switch for theophylline): 172 nM
AACAAAUGGGAAGGAUAUCGUUACAUGAGGAUCACCCAUGUCUACCUUGGGAGCGGUAGCUAUGUCGAGAAGGUCCAUGCGCGA	394 nM	84.1 nM	–	–	–
ACGGUAGGCUAGAAGGCCCGGACUCGCCCAGAGGGAGGAUAUAGCAUUGGCGUACUACAUGGCACAUGAGGAUCACCCAUGUAA	–	–	35.4 nM	30.6 nM	–
AUGUAACAUGAGGAUCACCCAUGUAAGGAUAUGCAACAAAACUCUGAAUCGUAAGUUCGCAGAAGGUACAUUAG	–	–	28.4 nM	27.3 nM	–
AACAAAAGGAAGAAGGCAGUUAAACAUGAGGAUCACCCAUGUGGGACGCGGGAAAUCAACGAGACUGAGGAUAUUCAUUAAGAA	–	–	9.84 nM	20.9 nM	–
GACCUCCUGCGAGCACAUGAGGAUCACCCAUGUAAGGACCUGAGAAGGCACCGUUAAGAUUGGAGUGAGGAUAUCAGGAUAUAG	–	–	23.5 nM	19.7 nM	–
CACACCGAAGGAUAUACUACUGCUAUUUAGAGUGAGGGCGAACAUGAGGAUCACCCAUGUAGAAGGUCGAGAAA	–	–	17.5 nM	20.6 nM	–
UCAAGCAUGGAGAAGGCCCGGGUUGACACGUCGGGAGGAUAUCCAGACUCACAUGAGGAUCACCCAUGUUAUUGCGGCGACUCC	–	–	40.3 nM	57 nM	–
AGACGGUUACAGGAUAUGACUACUGCUAGAGCAUCAGAAGGGUAUACAUGAGGAUCACCCAUGUCUUCACGGCG	–	–	10.1 nM	9.62 nM	–
CGACAUUAAACAUGAGGAUCACCCAUGUGACCCUAUUGUCCAAAGGAUAUCUUAUGAAUAGAGAAAGAGAAGGUUGUAUUCCCA	–	–	241 nM	196 nM	–
CCGGGCAGUUUAGGAUAUACACGUGAUUCAUGCGUAGAAGGAAAUCACAGAAUAGUUUCCUGGACAUGAGGAUCACCCAUGUAG	252 nM	147 nM	–	–	–
GUAACGGGAAGCAGUGGCUUGACAUGAGGAUCACCCAUGUACAGAAGGGACGAUUACGUAAUGCGUCAGGAUAUGUGCCGUAGA	48 nM	28.1 nM	–	–	–
UAGUACAUGAGGAUCACCCAUGUCGGAGGUCGAGGACCGGUACGGCCGCCACUCGGUCAUGCCCUACGAUACGACAGGAAUCUGU	–	–	–	–	apparent Kd (designed as: ON switch for tryptophan, no ligand): 22.2 nM; apparent Kd (ligand present: tryptophan, designed as: ON switch for tryptophan): 16.8 nM
AUCUACGUGGGUGAUACCAGCUGGUUAGUACACAUGAGGAUCACCCAUGUGCAGGCAGGCAGCCCUUGGCAGCACCGCAGUGGCU	–	–	–	–	apparent Kd [5]: 120 nM; apparent Kd [6]: 35 nM
ACUAGGGACCUGACAUGAGGAUCACCCAUGUUCUCGGAUCACAAGGAUAUCCGCACGUACCUGUGGGAGAAGGUGUCGUCCCAC	26 nM	21.8 nM	–	–	–
CCGCACAUGAGGAUCACCCAUGUUCCCAGUCAACUAGGAGCCAAGGAUAUCGUUCGCGAGUGCACCGAGAAGGUGGCCCAUGAA	193 nM	72.6 nM	–	–	–
GAAAAUACAUGAGGAUCACCCAUGUGGUGGCGUCAGAUUGGUUAGGAUAUCUUGGCGGGAUACUGAGAGAAGGAACUUUGAAGG	–	–	181 nM	136 nM	–
CAUUAUCGCGUUAGGAUAUGAACAAGAAAUCGGCUACAGAAGGAACAUGAGGAUCACCCAUGUAUGAUCAAGAC	–	–	13.1 nM	10.7 nM	–
AAUUCCUGUAAGAAGGGCGAUAUACAUGAGGAUCACCCAUGUCGUUGGAUUGAAGAAAAUCAGACGCAGGAUAUUAUUGGGAAC	94.3 nM	40 nM	–	–	–
ACAUGAGGAUCACCCAUGUCCUAAAAUGAGGCGAAUACGGCCAAGGAUAUUGGAACAACAGAAGUCAAGAAGGUGGCUAAAUUA	56.7 nM	28.3 nM	–	–	–
GCAUAACAUGAGGAUCACCCAUGUGAGGAUAUUCCCUCCGGCAAUUGCUCCCAAGAGGGAAGAAGGCACAGUGG	–	–	146 nM	66.1 nM	–
AAACAGGAAGGAUAUACAUGAGGAUCACCCAUGUCAAAUAAAACAAAUAAGCAAGAAUGUAGAAGGACCAAAAU	–	–	17.2 nM	12.8 nM	–
AAAUGCAUUCGAGGAUAUGUCAUGAUGUUGUAAACAGAAGGCGAGGCAUCGACAUGAGGAUCACCCAUGUGCACAGGUAAAAGU	37.6 nM	16.4 nM	–	–	–
GCAAAAGCGCUCUAGAGACAUGAGGAUCACCCAUGUGUGGGUAGAAGGUCCUACGUACCAUUAAGGAAGGAUAUACACAUAUAU	1090 nM	540 nM	–	–	–
GCGCCAAGUAAGAAGGGCUCAAAGGAAAACCUAGACUUCACUACAUGAGGAUCACCCAUGUCUCAGCAGGAUAUUAUCGGUCAA	22.2 nM	17.9 nM	–	–	–
UUGAACAUGAGGAUCACCCAUGUGGAUGAUACCAGCUAAAACAUAAGCCCUUGGCAGCAUUAAAAUGAAAUAUCGAAAAGGAAAG	–	–	–	–	apparent Kd [5]: 143 nM; apparent Kd [6]: 54.9 nM

Sequence	apparent Kd [1]	apparent Kd [2]	apparent Kd [3]	apparent Kd [4]	other results
UAGGUUCUAGUUUCUGCACAUGAGGAUCACCCAUGUUUAGUAAAGGAUAUCACGGUAAGUCGACGUGAGAAGGUUACGUUAGGG	–	–	33.6 nM	37 nM	–
GUCGGAGUGGAGAAGGCGCCAACGUAAGCGCGGCGAGGAUAUCCCUACCCUACAUGAGGAUCACCCAUGUCGACGAGAGUAUCG	11.3 nM	7.99 nM	–	–	–
GCGGGAGAUCAGAAGGCUAUAACGUUUCACAUGAGGAUCACCCAUGUGGGCUCCUAGGGAUGGAUAGAGGAUAUGACCGAAUAU	–	–	12.9 nM	13.3 nM	–
UUAUGUGACGAGGAUAUGAAAAGGAGUGGUGAAUCAGAAGGCGUAACAUGAGGAUCACCCAUGUCAGUGGGCCU	–	–	49.6 nM	71.3 nM	–
ACCCACAGAGGAUAUACAGCGAAACCUCAUAUUAAAUAUUCACAUGAGGAUCACCCAUGUAGAAGGCUGGAGAA	–	–	10.9 nM	38.8 nM	–
CACUGACAUGAGGAUCACCCAUGUCUCCUGCUUGUAGGAUAUAGGUGGUCGCUGGACAGUCUAGAAGGACAUGUAA	54.7 nM	49.5 nM	–	–	–
CUGUUUGGAGAGGAUAUGUCGGGAAGCUAAUCAACAGAAGGCUCAACAUGAGGAUCACCCAUGUCGGGUGCGUA	–	–	16.8 nM	49.1 nM	–
ACGGGUGACAAGAAGGGCUAGGUAACAUGCCGUAGACUAGAAUAACAUGAGGAUCACCCAUGUAAGCAGGAUAUUGUAUAAUAA	156 nM	52.8 nM	–	–	–
GAGUACAGGGAGAAGGUGUAUUAAUACGCACGGCUGGUCACAUGAGGAUCACCCAUGUCGCAUAACAAGGAUAUCCGACUAAUC	–	–	139 nM	213 nM	–
GUUGGAUUUGUGAGGAUAUGGCCGUGACAUUUGGACCAGAAGGCACAUGAGGAUCACCCAUGUAUUGAAGAACG	–	–	23.3 nM	53.4 nM	–
UGGAAGAUUGAAGGAUAUCCGGUCAAUUAAUAUGGAGAAGGUCAAUAUAUGGACAUGAGGAUCACCCAUGUAGAGUCAACUCGA	38.5 nM	26.8 nM	–	–	–
ACAUGAGGAUCACCCAUGUUGUCAUAGCAACUUUACAGGAGGAGAAGGCGAGGUUGGGCUGCCCUCGAGGAUAUCCGUAGAAAA	10.4 nM	6.45 nM	–	–	–
GUUACAUGAGGAUCACCCAUGUGGGCUGUAUGUAGCGCACCUGAGGAUAUGGCCCGGAGGUAGGACCAGAAGGCAGCGAAGAGC	–	–	65.4 nM	55.3 nM	–
CCAGCGAGUUAGACCUUACAUGAGGAUCACCCAUGUUGGCGUAGAAGGACGCUCAUAAGCACUGCGUAGGAUAUACUCACCAAU	–	–	7.99 nM	10.4 nM	–
CGUAUGGGUGUCAGGAUAUGCGGGACGCUGUUACUGCAGAAGGGACAUGAGGAUCACCCAUGUAGUUCCAGACC	–	–	18.4 nM	33.3 nM	–
UGUCCCACGCAAGUACAUGAGGAUCACCCAUGUCUGAACCAGAGAAGGAGAGUUAUACUGGAAAUCUAGGAUAUCUGACAGACU	–	–	43.3 nM	50.5 nM	–
CGCGACUUCAGAGGAUAUGUGCGUGUCACAUGAGGAUCACCCAUGUAAGGUUACCUACGACCGGGACAGAAGGCUGACCCAAAA	61 nM	19.6 nM	–	–	–
ACGUAGUGCCGAGGAUAUGUAACAUGAGGAUCACCCAUGUUCUCUAACAGGUCGAUUUUAAGCACACAGAAGGCGGGUGUUGAU	–	–	11.3 nM	11.8 nM	–
CCCAUUGAGGAGGAUAUACUAUUGGAGACUCUCGUAGAAGGCCUGACAUGAGGAUCACCCAUGUACGUGAUAUC	–	–	121 nM	76.7 nM	–
CUCAGCGGGCUAGGAUAUGGCCUGUGGUUUAGGCCAGAAGGAGCUCACUAAGCACAUGAGGAUCACCCAUGUCUCAAUGCCUGA	14.8 nM	8.84 nM	–	–	–
UAGGUGCUAGGAGGAUAUUGUGAAUUUAAUUUUCAAGAAGGCCUGAACAGACUGCACAUGAGGAUCACCCAUGUAUCCAACGUC	–	–	17.2 nM	11.7 nM	–
ACAUGAGGAUCACCCAUGUGUCUCCUUUCCAUUACGAUCUUUAGAAGGGUCCGCAAACACUCUGGACAGGAUAUAAAGUAUGGC	–	–	13.4 nM	12.2 nM	–
UUAGAUCGUGUCAGGAUAUCGGACCGGCCCGCCUCCGAGAAGGGACAUGAGGAUCACCCAUGUCACGGUCCAUU	–	–	7.73 nM	7.84 nM	–
GCUGGACAUGAGGAUCACCCAUGUGAGGAUAUGAGAAGUAUCAUGCACCCGAUCCAUCUCAGAAGGCACAGGUG	–	–	71.5 nM	258 nM	–
UAAAAGUUAGGAUAUACUAGUGAGCAAUGAAUAACAAAGUAACAUGAGGAUCACCCAUGUAGAAGGAACUGCAG	–	–	12.1 nM	12.4 nM	–
ACUAAACCACAGAAGGAACUGAGUGCGCAAAAGUAAGGAUAUGUAAACAAUAACAUGAGGAUCACCCAUGUGACAGUAAGUUUA	8.31 nM	7.2 nM	–	–	–
ACAAUAAAUCAAGGAUAUGAACGAAGCAAGUGAUCAGAAGGUGAAAUAAACCCAUAAACUCCAACAUGAGGAUCACCCAUGUGA	54 nM	35.5 nM	–	–	–
